The list is a sample of the results.
Apaf-1 act – activates human Apaf-1 apoptosome | O14727 | Apaf-1 apoptosome caspase-3 activation, DEVD-Rh110 fluorescence; stronger effect = lower value | activity change, negative = activation, % at 20 µM | 0.31% of 330,000 active | AID 489031;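 active = activity change at or below -40% at 20 µM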
Target sequence (O14727 whole entry, looked up): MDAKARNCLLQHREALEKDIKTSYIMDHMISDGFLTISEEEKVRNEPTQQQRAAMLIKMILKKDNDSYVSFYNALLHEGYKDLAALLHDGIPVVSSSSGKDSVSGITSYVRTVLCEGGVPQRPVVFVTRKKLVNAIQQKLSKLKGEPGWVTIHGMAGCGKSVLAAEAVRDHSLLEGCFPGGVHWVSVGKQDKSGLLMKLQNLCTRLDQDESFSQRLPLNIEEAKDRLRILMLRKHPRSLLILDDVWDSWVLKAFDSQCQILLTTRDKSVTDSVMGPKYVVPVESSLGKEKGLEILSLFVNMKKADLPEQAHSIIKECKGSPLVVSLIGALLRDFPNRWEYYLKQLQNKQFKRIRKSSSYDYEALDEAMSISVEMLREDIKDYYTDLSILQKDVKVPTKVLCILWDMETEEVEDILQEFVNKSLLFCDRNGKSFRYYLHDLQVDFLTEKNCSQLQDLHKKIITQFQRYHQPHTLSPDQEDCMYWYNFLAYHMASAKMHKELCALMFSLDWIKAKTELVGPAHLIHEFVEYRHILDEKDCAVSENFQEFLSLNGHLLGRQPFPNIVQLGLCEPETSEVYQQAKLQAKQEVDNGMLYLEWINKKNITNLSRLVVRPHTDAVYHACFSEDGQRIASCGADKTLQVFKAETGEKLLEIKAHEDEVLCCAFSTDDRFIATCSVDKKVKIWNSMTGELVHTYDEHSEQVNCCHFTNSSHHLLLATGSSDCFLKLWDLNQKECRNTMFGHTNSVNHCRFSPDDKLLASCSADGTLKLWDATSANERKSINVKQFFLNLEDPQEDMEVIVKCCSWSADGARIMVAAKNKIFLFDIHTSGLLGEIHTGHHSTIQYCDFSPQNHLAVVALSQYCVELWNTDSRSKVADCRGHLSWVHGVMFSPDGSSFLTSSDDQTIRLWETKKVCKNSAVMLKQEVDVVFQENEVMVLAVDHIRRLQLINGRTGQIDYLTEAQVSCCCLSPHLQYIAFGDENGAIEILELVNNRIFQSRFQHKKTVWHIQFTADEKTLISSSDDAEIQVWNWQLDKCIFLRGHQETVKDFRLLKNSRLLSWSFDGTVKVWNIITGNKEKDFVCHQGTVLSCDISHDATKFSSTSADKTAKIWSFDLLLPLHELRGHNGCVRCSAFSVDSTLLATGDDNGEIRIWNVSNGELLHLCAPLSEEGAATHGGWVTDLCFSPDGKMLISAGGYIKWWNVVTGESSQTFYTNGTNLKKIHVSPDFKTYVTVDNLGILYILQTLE
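Material: reconstituted apoptosome of Apaf-1, cytochrome c, caspase-9, procaspase-3; times: 30 min preincubation, 50 min reaction, room temperature; measured by: fluorescence, 540 nm emission, 480 nm excitation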
Rh110 act interf – counter-screen for Apaf-1 activators: fluorescence interference; shares compounds with Apaf-1 act; Rh110 fluorescence interference, quenched caspase reaction, Ex480/Em540; fluorescence interference (activity change), % at 20 µM, hits read low; 980 tested, under 10 active;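 active = mean activity change at or below -40% when tested at 20 µM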
Apaf-1 act conf – Apaf-1 (human) activation, single-dose confirmed; shares compounds with Apaf-1 act; reconstituted apoptosome caspase-3 activity, DEVD-Rh110 fluorescence; stronger effect = lower value; activity change, negative = activation, % at 20 µM; 5% of 980 active;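 active = mean activity change at or below -40%, meaning activation of 40% or more, at 20 µM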
Apaf1 act interf – counter-screen for Apaf-1 activators: fluorescence interference, dose response; shares compounds with Apaf-1 act; fluorescence interference counterscreen, Apaf-1 activator assay; 55 tested, under 10 active; AID 588592; EC50, µM; call rule not given here
* marks the source's active call; other numbers are inactive results; nt = no result given.

SMILES | Apaf-1 act | Rh110 act interf | Apaf-1 act conf | others
COc1ccc(Br)cc1C1CC(=O)N2CN(C)CSC2=C1C#N (stereo not drawn) | 42 | nt | nt
O=C(N/N=C/c1ccc(O)c2ncccc12)c1cccc(Br)c1 | -68* | -1 | -4
C=CCC[C@@H](Cc1ccc(F)cc1)C(=O)OC[C@H]1CCCN1C(=O)[C@@H](CC=C)CC(=O)N[C@H](CO)Cc1ccccc1 | 40 | nt | nt
Nc1ccc(N2CCCCC2)c2nonc12 | 97 | nt | nt
CC(=O)Oc1ccc(/C=C2/C(=O)N(c3ccccc3)N=C2C)cc1 | 91 | nt | nt
Cc1ccc(/C=N/NC(=O)C(C)NC(=O)c2ccccc2)cc1 (stereo not drawn) | 41 | nt | nt
CC1(C)S/C(=N/N=C/c2ccco2)NC1=O | -61* | 14 | 17
Nc1ccc(C(=O)N/N=C/c2cccc(Oc3ccccc3)c2)cc1 | -64* | -4 | 14
Cc1ccc(SC(C)c2nc(-c3ccccc3)no2)cc1 (stereo not drawn) | -247* | 0 | 12
CCOC(=O)Nc1ccc2c(c1)N(C(=O)OCCN(C)C)c1ccccc1CC2 | -1 | nt | nt
CCC(=O)N(CCc1ccccc1C)Cc1cc2cc3c(cc2[nH]c1=O)OCO3 | 41 | nt | nt
c1ccc2c(C[C@@H]3CNCCN3CCC34CC5CC(CC(C5)C3)C4)cccc2c1 | 66 | nt | nt
O=C1CC(CC(=O)N/N=C/c2ccccc2[N+](=O)[O-])=NN1 | 46 | nt | nt
O=C(OCc1nnc(-c2ccccc2)o1)c1ccc([N+](=O)[O-])s1 | 47 | nt | nt
O=C(O)CC1S/C(=N/N=C/c2ccc(-c3ccccc3[N+](=O)[O-])o2)NC1=O (stereo not drawn) | 73 | nt | nt
Cc1ccc(NC(=O)C2CCN(C(=O)[C@@H]3Cc4ccccc4CN3)CC2)c(C)c1 | -72* | -4 | 9
O=c1[nH]c(C2CCN(S(=O)(=O)c3ccc(C(F)(F)F)cc3)CC2)nc2c1nnn2Cc1ccc(F)cc1 | 41 | nt | nt
O=C(CSc1cn[nH]n1)Nc1nc2ccccc2s1 | -285* | -2 | 11
COc1cccc(-c2sc3ccc(OC)cc3c2-c2ccc(OCCN3CCCC3)cc2)c1 | 70 | nt | nt
CC(=O)N(C1=C(N)C(=O)c2ccccc2C1=O)c1ccccc1 | 67 | nt | nt
COc1cc2sc3cc(NCC[C@@H]4CCCN4C)ccc3c(=O)c2cc1OC | 55 | nt | nt
COc1cc(OC)c2c(-c3ccccc3)cc(=O)oc2c1C(CCN1CCOCC1)c1ccc2c(c1)OCO2 (stereo not drawn) | 42 | nt | nt
CN(C)c1ccc(N/C=C/C(=O)C(C)(C)C)cc1 | 53 | nt | nt
Cc1cc2cc(CNC(=O)NC3CCCCC3)ccc2n1C | 51 | nt | nt
Cc1ccc2[nH]c3c(c2c1)CN(C(=O)CN1CCCc2ccccc21)CC3 | 78 | nt | nt
SMILES | Apaf-1 act | Rh110 act interf | Apaf-1 act conf | others
CCN1CCN(C2=C(NS(=O)(=O)c3ccc(Br)cc3)C(=O)c3ccccc3C2=O)CC1 | 88 | nt | nt
CC(NC(=O)c1ccco1)C(=O)OCc1cccc(C(F)(F)F)c1 (stereo not drawn) | -50* | 0 | 9
S=C(Nc1ccc2nsnc2c1)N1CCCCCC1 | 93 | nt | nt
CCCCCCSc1cccc(-c2nc3cc(C)ccn3c2NCc2ccccc2)c1 | 40 | nt | nt
COc1ccc(/C=C/C(=O)NC(=S)Nc2ccc(S(N)(=O)=O)cc2)cc1 | -80* | -2 | 14
COC(=O)c1c(NC(=O)c2ccc(OC(C)C)cc2)sc2c1CC(C)(C)NC2(C)C | 53 | nt | nt
Cc1ccc(S(=O)(=O)N2CCN(c3ccc([N+](=O)[O-])c4cccnc34)CC2)cc1 | 47 | nt | nt
Cc1ccc(NC2=C/C(=N\S(=O)(=O)c3cccs3)c3ccccc3C2=O)c(C)c1 | 95 | nt | nt
CC(C)(C)c1ccc(C(=O)NNc2cc(N3CCCCC3)nc(N3CCCCC3)n2)cc1 | 73 | nt | nt
CC(=O)OCC1=C(C(=O)O)N2C(=O)C(NC(=O)C(C)Cn3nc(C)c(Cl)c3C)C2SC1 (stereo not drawn) | -90* | 5 | -19
CCOc1ccc2nc(NC3=NC(c4ccc(OC)cc4)CC(=O)N3)nc(C)c2c1 (stereo not drawn) | 79 | nt | nt
O=C1NCCCC2c3cc(O)c4ccccc4c3OC12N1CCCCC1 (stereo not drawn) | 93 | nt | nt
COc1ccc(C)cc1NC(=O)COC(=O)C1COc2ccccc2O1 (stereo not drawn) | -53* | -1 | 10
O=C1CCN2C=Nc3cccc4ccc1c2c34 | 43 | nt | nt
COc1ccc(/C=C2/C(=O)N(c3cccc(F)c3)N=C2C)c(OC)c1 | 90 | nt | nt
Cc1ccc(CN2C(=O)CCC2C(=O)NCC2CCCO2)cc1 (stereo not drawn) | -88* | 4 | 3
CS(=O)(=O)N(CC(=O)N1CCN(c2ccccc2)CC1)c1ccccc1Cl | -164* | 4 | 11
Cc1ccc(/C=C2\SC(=S)N(CCC(=O)NNC(=O)c3ccc(O)cc3)C2=O)cc1 | -63* | 15 | 26
O=C(Nc1ccccc1)Oc1ccc[nH]c1=O | 61 | nt | nt
CC12CCC(=O)N1C(C(=O)Nc1ccccc1N1CCCCC1)CS2 (stereo not drawn) | 48 | nt | nt
Cc1[nH]n(-c2ccc([N+](=O)[O-])cc2)c(=O)c1/C=N/N1CCOCC1 | 44 | nt | nt
CCc1ccc(S(=O)(=O)/N=C2\C=C(NS(=O)(=O)c3ccccc3)C(=O)c3ccccc32)cc1 | 57 | nt | nt
Cc1ccn2c(NC3CCCCC3)c(-c3cccc(SC4CCCCC4)c3)nc2c1 | 40 | nt | nt
Cc1nc2ccc(Cl)cc2c(-c2ccccc2Cl)c1CC(=O)O | -42* | -5 | 17
COc1ccc(NC(=O)c2cc(-c3ccncc3)nc3ccc(Br)cc23)cc1OC | 45 | nt | nt
SMILES | Apaf-1 act | Rh110 act interf | Apaf-1 act conf | others
C/C(=N\Nc1ccc([N+](=O)[O-])cc1)c1ccc(C#N)cc1 | -44* | 6 | 2
C#CCOCCOCCOCCNc1nc(N2CCN(C(=O)[C@H](CCCCN)n3cc(CN)nn3)CC2)nc(N2CCN(C(=O)[C@H](CCCCN)n3cc(CN)nn3)CC2)n1 | 44 | nt | nt
CN(C)CCCNC(=S)NCC(c1ccc(Cl)cc1Cl)c1c[nH]c2ccccc12 (stereo not drawn) | 41 | nt | nt
Nc1c(N2CCCC2)cc(Cl)c2nonc12 | 96 | nt | nt
COc1ccc(C(C[N+](=O)[O-])c2c(C)[nH]n(-c3ccccc3)c2=O)cc1 (stereo not drawn) | 96 | nt | nt
O=C(Cc1cc(=O)[nH][nH]1)N/N=C/c1ccccc1Cl | 77 | nt | nt
COc1ccc(-n2nc(C(=O)NCC(=O)NC3CCCC(C)C3C)c3ccccc3c2=O)cc1 (stereo not drawn) | 51 | nt | nt

Source: PubChem BioAssay (Sanford-Burnham Center for Chemical Genomics)
